Test results reported in ChEMBL document CHEMBL4017549, “Structural Basis of Inhibition of ERα-Coactivator Interaction by High-Affinity N-Terminus Isoaspartic Acid Tethered Helical Peptides” (J Med Chem, 2017).
Active and inactive are the calls of the source. The calls are words filed in the database; no cut-off is given here.

Columns and labels:
[1] = biological target: T1, Progesterone receptor (Homo sapiens, UniProt P06401); test: Binding affinity to recombinant human GST-tagged PGR LBD (678 to 933 residues) expressed in Escherichia coli BL21 star(DE3) after 40 mins in presence of progesterone by fluorescence polarization assay
T1 sequence (P06401 whole entry): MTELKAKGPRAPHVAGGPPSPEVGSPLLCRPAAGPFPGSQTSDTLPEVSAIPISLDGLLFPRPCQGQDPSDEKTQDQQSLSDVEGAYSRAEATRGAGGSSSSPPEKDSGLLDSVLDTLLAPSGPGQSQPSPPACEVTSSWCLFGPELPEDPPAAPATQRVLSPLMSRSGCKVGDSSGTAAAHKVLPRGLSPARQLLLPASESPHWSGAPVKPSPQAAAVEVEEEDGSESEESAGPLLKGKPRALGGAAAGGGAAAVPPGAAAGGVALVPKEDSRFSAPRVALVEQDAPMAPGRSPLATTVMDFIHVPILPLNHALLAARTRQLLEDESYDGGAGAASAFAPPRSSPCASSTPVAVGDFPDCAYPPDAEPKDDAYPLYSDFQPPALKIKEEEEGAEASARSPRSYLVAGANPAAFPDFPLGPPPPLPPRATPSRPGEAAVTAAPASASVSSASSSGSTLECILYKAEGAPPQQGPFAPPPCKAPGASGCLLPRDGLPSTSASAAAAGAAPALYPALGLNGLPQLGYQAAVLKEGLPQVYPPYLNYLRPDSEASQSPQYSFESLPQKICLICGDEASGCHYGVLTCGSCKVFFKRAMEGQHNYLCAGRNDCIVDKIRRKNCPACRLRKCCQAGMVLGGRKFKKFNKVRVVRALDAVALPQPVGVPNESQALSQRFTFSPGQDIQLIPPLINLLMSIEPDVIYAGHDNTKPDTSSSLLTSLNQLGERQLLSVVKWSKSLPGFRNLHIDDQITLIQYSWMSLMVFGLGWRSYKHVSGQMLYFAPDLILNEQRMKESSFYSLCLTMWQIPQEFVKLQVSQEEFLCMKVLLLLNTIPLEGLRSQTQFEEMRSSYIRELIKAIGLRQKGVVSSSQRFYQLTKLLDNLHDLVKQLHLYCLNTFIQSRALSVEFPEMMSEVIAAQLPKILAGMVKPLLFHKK
How it was run: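 FITC-labelled peptide at 10 nM final with increasing GST-PgR LBD in 20 mM Tris-HCl pH 8.0, 150 mM NaCl, 5% glycerol, 1 mM TCEP plus 10 μM progesterone. 40 min dark incubation, polarization at 298 K (ex 480/em 535 nm). KD by nonlinear regression against protein concentration.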

[2] = biological target: T2, Estrogen receptor (Homo sapiens) (UniProt P03372); test: Binding affinity to recombinant human GFP-fused ERalpha LBD (301 to 553 residues) expressed in Escherichia coli BL21(DE3) in presence of ERalpha inhibitor 4-hydroxytamoxifen by ITC
T2 sequence (whole entry): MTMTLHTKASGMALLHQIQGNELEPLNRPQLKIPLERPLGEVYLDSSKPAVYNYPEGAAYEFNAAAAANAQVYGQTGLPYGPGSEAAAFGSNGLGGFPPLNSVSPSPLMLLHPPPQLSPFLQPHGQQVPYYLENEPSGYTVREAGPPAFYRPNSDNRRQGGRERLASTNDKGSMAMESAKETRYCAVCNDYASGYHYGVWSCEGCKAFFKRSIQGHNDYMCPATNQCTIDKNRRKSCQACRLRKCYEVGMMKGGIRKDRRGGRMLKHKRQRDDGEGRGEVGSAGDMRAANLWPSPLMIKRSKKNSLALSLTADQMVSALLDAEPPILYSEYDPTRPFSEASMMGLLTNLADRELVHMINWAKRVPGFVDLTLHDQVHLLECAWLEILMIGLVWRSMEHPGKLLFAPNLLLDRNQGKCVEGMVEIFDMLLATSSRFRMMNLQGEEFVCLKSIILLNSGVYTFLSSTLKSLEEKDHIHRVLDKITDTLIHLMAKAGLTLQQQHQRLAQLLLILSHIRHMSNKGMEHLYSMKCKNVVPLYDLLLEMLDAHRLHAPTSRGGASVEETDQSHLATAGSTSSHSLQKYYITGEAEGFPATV
How it was run: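 ITC at 25 °C. 50 μM peptide injected in 2 μL steps into 5 μM ERα LBD in 50 mM Tris pH 8.0, 150 mM NaCl, 1 mM TCEP containing 0.1 mM 4-hydroxytamoxifen instead of estradiol. Isotherm fitted.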

[3] = biological target: Estrogen receptor beta (Homo sapiens, UniProt Q92731); test: Binding affinity to recombinant human GFP-fused ERbeta LBD (259 to 498 residues) expressed in Escherichia coli BL21(DE3) after 40 mins in presence of 17beta-estradiol by fluorescence polarization assay
Estrogen receptor beta, sequence (Q92731 whole entry, the tested form may be a part): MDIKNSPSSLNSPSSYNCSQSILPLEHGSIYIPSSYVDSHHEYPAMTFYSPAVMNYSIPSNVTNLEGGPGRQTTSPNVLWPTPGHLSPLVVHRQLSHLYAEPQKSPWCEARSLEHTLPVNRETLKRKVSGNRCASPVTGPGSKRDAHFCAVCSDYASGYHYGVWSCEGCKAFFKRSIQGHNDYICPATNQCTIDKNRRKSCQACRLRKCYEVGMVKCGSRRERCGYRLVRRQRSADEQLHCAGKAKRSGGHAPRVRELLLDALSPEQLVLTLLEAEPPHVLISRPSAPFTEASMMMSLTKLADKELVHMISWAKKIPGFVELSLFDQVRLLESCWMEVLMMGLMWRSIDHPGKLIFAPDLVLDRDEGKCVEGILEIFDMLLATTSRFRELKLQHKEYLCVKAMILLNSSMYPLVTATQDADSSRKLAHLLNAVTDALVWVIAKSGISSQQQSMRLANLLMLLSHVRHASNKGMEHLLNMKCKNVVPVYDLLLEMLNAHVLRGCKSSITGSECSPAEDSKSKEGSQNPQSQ
How it was run: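 FITC-labelled peptide at 10 nM final, titrated with increasing purified LBD (ERβ LBD carrying C334S, C369S, C481S) in 20 mM Tris-HCl pH 8.0, 150 mM NaCl, 5% glycerol, 1 mM TCEP with 10 μM 17β-estradiol. Incubated 40 min in the dark, polarization read at 298 K (ex 480/em 535 nm). KD from nonlinear regression of polarization versus protein concentration.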

[4] = biological target: T3, Estrogen receptor (Homo sapiens, UniProt P03372); test: Binding affinity to recombinant human GFP-fused ERalpha LBD (301 to 553 residues) expressed in Escherichia coli BL21(DE3) after 40 mins in presence of 17beta-estradiol by fluorescence polarization assay
T3 sequence (P03372 whole entry): T2 sequence (whole entry)

[5] = Drug uptake in human MCF7 cells at 5 uM after 3 hrs in presence of 10 nM E2 by DAPI-staining based confocal laser scanning microscopic analysis; conditions: mcf7, 3 h

Kd [1]: 248 nM | Activity [2]: inactive | Kd [3]: 297 nM | Kd [4]: 67 nM | Drug uptake [5]: Active
SMILES: CC[C@H](C)[C@@H]1NC(=O)C[C@H](NC(=O)[C@H](CCCNC(=N)N)NC(=O)CCNC(=S)Nc2ccc3c(c2)C(=O)OC32c3ccc(O)cc3Oc3cc(O)ccc32)C(=O)NCC(C(=O)N[C@@H](CCCNC(=N)N)C(=O)NC(CC(C)(C)C)C(=O)NC(CC(C)(C)C)C(=O)N[C@@H](CCC(N)=O)C(N)=O)NC(=O)C(CC(C)(C)C)NC1=O (stereo not given in full)
